Reference: ChEMBL document CHEMBL1156185, “A class of 3S-2-aminoacyltetrahydro-beta-carboline-3-carboxylic acids: their facile synthesis, inhibition for platelet activation, and high in vivo anti-thrombotic potency” (J Med Chem, 2010)

Tests used:
[1] = Antiplatelet aggregation activity against platelet-activating factor-induced pig platelet aggregation after 5 mins by aggregometer; type: functional, cell-based; settings: Sus scrofa
In short: (§1)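 Pig blood from six pigs was spun at 1000 rpm for 10 min to give PRP, then at 1500g for 10 min to give PPP. PRP was adjusted to 2 × 10⁸ platelets/mL with autologous PPP. Test agent or NS was added at final 100 µM–1 nM. Agonists were at final concentrations of ADP 10 µM, AA 350 µM, PAF 0.1 µM and thrombin 0.1 U/mL. Light-transmission peak was read at 37 °C over 5 min, in sextuplicate. IC50 was taken from the concentration–inhibition curve.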

[2] = system: Platelet; test: Ratio of IC50 for thrombin-induced pig platelet aggregation to IC50 for ADP-induced pig platelet aggregation; type: functional, Sus scrofa
In short: (§2)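 Fold ratios of IC50 values. Each IC50 came from pig PRP (2 × 10⁸ platelets/mL) light-transmission aggregometry at 37 °C for 5 min, in sextuplicate, with final ADP 10 µM, AA 350 µM, PAF 0.1 µM or thrombin 0.1 U/mL.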

[3] = system: Platelet; test: Ratio of IC50 for arachidonic acid-induced pig platelet aggregation to IC50 for ADP-induced pig platelet aggregation; type: functional, Sus scrofa; in short: as §2
[4] = system: Platelet; test: Ratio of TCCA IC50 to compound IC50 for ADP-induced pig platelet aggregation; type: functional, Sus scrofa; in short: as §2
[5] = Antiplatelet aggregation activity against arachidonic acid-induced pig platelet aggregation after 5 mins by aggregometer; type: functional, cell-based; settings: Sus scrofa; in short: as §1
[6] = Antiplatelet aggregation activity against thrombin-induced pig platelet aggregation after 5 mins by aggregometer; type: functional, cell-based; settings: Sus scrofa; in short: as §1
[7] = Antiplatelet aggregation activity against ADP-induced pig platelet aggregation after 5 mins by aggregometer; type: functional, cell-based; settings: Sus scrofa; in short: as §1
[8] = system: Rattus norvegicus; test: Antithrombotic activity in Wistar rat arterioveinos cannula model assessed as reduction of thrombus weight at 100 nmol/kg, iv; type: functional
In short: (§3)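 Male Wistar rats, 250–300 g. Agents were dissolved in NS and kept on ice. Heparin sodium was injected into a thread-containing polyethylene cannula, then NS or agent was injected intravenously. The cannula joined the right carotid artery to the left jugular vein, and blood flowed through it for 15 min. Wet thrombus weight on the thread was recorded as mean ± SD, n = 12.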

[9] = system: Platelet; test: Ratio of IC50 for platelet-activating factor-induced pig platelet aggregation to IC50 for ADP-induced pig platelet aggregation; type: functional, Sus scrofa; in short: as §2
[10] = system: Rattus norvegicus; test: Antithrombotic activity in Wistar rat arterioveinos cannula model assessed as reduction of thrombus weight at 1 umol/kg, iv; type: functional; in short: as §3
[11] = system: Rattus norvegicus; test: Antithrombotic activity in Wistar rat arterioveinos cannula model assessed as reduction of thrombus weight at 10 nmol/kg, iv; type: functional; in short: as §3
[12] = system: Rattus norvegicus; test: Antithrombotic activity in Wistar rat arterioveinos cannula model assessed as reduction of thrombus weight at 100 nmol/kg, po; type: functional
In short: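 Male Wistar rats received agent in NS, or NS alone, orally. Blood then passed from the right carotid artery to the left jugular vein through a thread-containing polyethylene cannula for 15 min. Wet thrombus weight was reported as mean ± SD, n = 12.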

[13] = system: Rattus norvegicus; test: Antithrombotic activity in Wistar rat arterioveinos cannula model assessed as reduction of thrombus weight at 1 nmol/kg, iv; type: functional; in short: as §3

Row | IC50 [1] [nM] | IC50 [5] [nM] | IC50 [6] [nM] | IC50 [7] [nM] | Structure (SMILES) | Ratio IC50 [2] | Ratio IC50 [3] | Ratio IC50 [4] | Thrombus weight [8] [mg] | Ratio IC50 [9] | Activity [10] [mg] | Activity [11] [mg] | Activity [12] [mg] | Activity [13] [mg]
1 | 16.8 | 27.9 | 29.6 | 10.4 | N[C@@H](Cc1c[nH]c2ccccc12)C(=O)N1Cc2[nH]c3ccccc3c2C[C@H]1C(=O)O | 2.8 | 2.7 | 67 | 18.43 | 1.6 |  |  |  | 
2 | 13.1 | 24 | 26.6 | 6.62 | N[C@@H](CC(=O)O)C(=O)N1Cc2[nH]c3ccccc3c2C[C@H]1C(=O)O | 4 | 3.6 | 106 | 14.4 | 2 |  |  |  | 
3 | 14.8 | 29.6 | 30.9 | 10.2 | N[C@@H](CCC(=O)O)C(=O)N1Cc2[nH]c3ccccc3c2C[C@H]1C(=O)O | 3 | 2.9 | 68 | 16.6 | 1.4 |  |  |  | 
4 | 15.5 | 24.9 | 29 | 7.31 | N[C@@H](Cc1cnc[nH]1)C(=O)N1Cc2[nH]c3ccccc3c2C[C@H]1C(=O)O | 4 | 3.4 | 96 | 15.89 | 2.1 |  |  |  | 
5 | 18.2 | 27.5 | 29.7 | 9.47 | N=C(N)NCCC[C@H](N)C(=O)N1Cc2[nH]c3ccccc3c2C[C@H]1C(=O)O | 3.1 | 2.9 | 74 | 16.68 | 1.9 |  |  |  | 
6 | 17 | 30.1 | 33.4 | 11.1 | NCCCC[C@H](N)C(=O)N1Cc2[nH]c3ccccc3c2C[C@H]1C(=O)O | 3 | 2.7 | 63 | 16.54 | 1.5 |  |  |  | 
7 | 17.2 | 28.2 | 30.1 | 7.7 | NC(=O)CC[C@H](N)C(=O)N1Cc2[nH]c3ccccc3c2C[C@H]1C(=O)O | 3.9 | 3.7 | 91 | 17.3 | 2.2 |  |  |  | 
8 | 16.2 | 28.9 | 30 | 9.19 | NC(=O)C[C@H](N)C(=O)N1Cc2[nH]c3ccccc3c2C[C@H]1C(=O)O | 3.3 | 3.2 | 76 | 16.34 | 1.8 |  |  |  | 
9 | 16.9 | 26.8 | 34.1 | 8.7 | CC(C)C[C@H](N)C(=O)N1Cc2[nH]c3ccccc3c2C[C@H]1C(=O)O | 3.9 | 3.1 | 81 | 25.26 | 1.9 | 10.55 |  |  | 
10 | 16.8 | 26.5 | 31.9 | 8.56 | NCC(=O)N1Cc2[nH]c3ccccc3c2C[C@H]1C(=O)O | 3.7 | 3.1 | 82 | 19.29 | 2 |  |  |  | 
11 | 14.7 | 24.4 | 27.6 | 7.1 | N[C@@H](CS)C(=O)N1Cc2[nH]c3ccccc3c2C[C@H]1C(=O)O | 3.9 | 3.4 | 99 | 15.25 | 2.1 |  |  |  | 
12 | 12.4 | 23.5 | 25.3 | 6.5 | CSCC[C@H](N)C(=O)N1Cc2[nH]c3ccccc3c2C[C@H]1C(=O)O | 3.9 | 3.6 | 108 | 13 | 1.9 |  | 17.67 | 13.49 | 22.59
13 | 13.6 | 24.6 | 27.4 | 6.71 | C[C@H](N)C(=O)N1Cc2[nH]c3ccccc3c2C[C@H]1C(=O)O | 4.1 | 3.7 | 104 | 14.61 | 2 |  |  |  | 
